Screening results (PubChem)
SENP8 block-1 – blocks the human protease SENP8; purified SENP8, Z-RLRGG-aminoluciferin cleavage, luminescence; inhibition, % at 10 µM; actives 1.2% (n = 330,000); AID 2540; in the data active = inhibition above about 50%
Target sequence (Q96LD8 whole entry, looked up): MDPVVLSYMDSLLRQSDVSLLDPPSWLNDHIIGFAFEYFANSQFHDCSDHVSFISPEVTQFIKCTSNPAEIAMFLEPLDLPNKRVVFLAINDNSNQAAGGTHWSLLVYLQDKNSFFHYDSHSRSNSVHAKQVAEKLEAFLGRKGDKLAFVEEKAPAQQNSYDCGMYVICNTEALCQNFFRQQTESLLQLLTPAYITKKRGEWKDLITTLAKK
SENP7 block – inhibitors of human SENP7 protease | recombinant SENP7, Z-RLRGG-aminoluciferin luminescence, 40 min | inhibition, % at 5 µM | actives 1.5% (n = 330,000) | AID 434973;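 active = inhibition above about 50% at the single test dose, limit read from the data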
SENP6 block – blocks the human protease SENP6 | Recombinant SENP6 catalytic domain, aminoluciferin luminescence | inhibition, % at 10 µM | actives 1.8% (n = 330,000) | AID 2599;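 active = inhibition above about 50% at the single tested dose, limit read from the data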
SENP8 block-2 – blocks human SENP8 cleavage of Nedd8 substrate. Q96LD8. recombinant SENP8, Nedd8 substrate fluorescence. inhibition, % at 20 µM. actives 0.64% (n = 360,000). AID 602440; in the data active = inhibition mostly above about 40%, no sharp cut-off; inactive = mostly below about 27%
SENP1 inh – blocks the human SENP1 SUMO protease catalytic domain | Q9P0U3 | inhibition, % at 10 µM | actives 0.21% (n = 360,000) | recombinant SENP1 catalytic domain, CyPet-SUMO1-YPet FRET cleavage;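 active = inhibition at least 30% at 10 µM, raw YFP signal under a set limit, fluorescence ratio 0.5 to 1.5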
Target sequence (Q9P0U3 419-644 limits assumed): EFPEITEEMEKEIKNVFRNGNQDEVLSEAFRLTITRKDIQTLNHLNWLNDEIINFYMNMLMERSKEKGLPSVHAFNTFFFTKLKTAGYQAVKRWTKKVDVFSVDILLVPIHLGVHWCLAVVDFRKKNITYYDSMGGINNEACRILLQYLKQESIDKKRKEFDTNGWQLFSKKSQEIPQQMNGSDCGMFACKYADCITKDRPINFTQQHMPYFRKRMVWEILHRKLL
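material = recombinant human SENP1 catalytic domain, His6-tagged | quantity = 20 pM enzyme | reagent = 25 nM SUMO1 FRET substrate | compound dosing = 10 µM single point, 0.5% DMSO | timing = 50 min enzyme reaction, room temperature, light-protected | detection = FRET, CFP and YFP emission | control set = no-enzyme low, enzyme-DMSO high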
SENP8 conf – confirmation of human SENP8 protease inhibitors; AID 488912; shares compounds with SENP7 block; inhibition, % at 12.5 µM; actives 40% (n = 6,200); Recombinant SENP8, Z-RLRGG-aminoluciferin luminescence, 60 min;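 active = mean inhibition across replicates above about 50%, limit read from the data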
SENP6 confirm – confirmation of human SENP6 protease inhibitors | inhibition, % at 12.5 µM | actives 58% (n = 6,200) | AID 488915 | recombinant SENP6, Z-RLRGG-aminoluciferin luminescence | shares compounds with SENP7 block
SENP7 conf – human SENP7 inhibition, confirmed | inhibition, % at 12.5 µM | shares compounds with SENP7 block | AID 488917 | recombinant SENP7, Z-RLRGG-aminoluciferin luminescence, 40 min | actives 69% (n = 6,200)
Casp3 SENP sel – selectivity test for SENP inhibitors: human caspase-3 inhibition. shares compounds with SENP7 block. actives 60% (n = 6,200). AID 488918. inhibition, % at 12.5 µM. purified caspase-3, Z-DEVD-aminoluciferin luminescence, 60 min;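 active = mean inhibition above about 50%, limit read from the data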
Target sequence (P42574 28-227 limits assumed): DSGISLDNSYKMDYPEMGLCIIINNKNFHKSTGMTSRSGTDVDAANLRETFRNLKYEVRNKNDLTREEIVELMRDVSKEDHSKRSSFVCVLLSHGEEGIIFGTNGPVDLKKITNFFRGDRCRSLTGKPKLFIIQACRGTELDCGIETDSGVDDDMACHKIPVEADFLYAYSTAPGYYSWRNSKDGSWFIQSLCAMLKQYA
Luc interf – interferes with luciferase luminescence in SENP counter-screen; AID 488919; Pre-incubated SENP8/Z-RLRGG-aminoluciferin, luciferase luminescence interference; shares compounds with SENP7 block; inhibition, % at 12.5 µM; actives 39% (n = 6,200);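 active = mean inhibition above about 50% when retested at one dose, limit read from the data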
Large screens that a line does not name were inactive (follow-up assays come after a bar, where shown). This is a sample that favours compounds with a hit; in the whole collection about 2.5% have one here.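 Rule for the calls, unless noted: active = mean inhibition above about 50% in the one-dose retest (limit read from the data); inactive = the rest.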

CCc1ccc(OCC(=O)Nc2ccc3oc(=O)ccc3c2)cc1	none
Cc1sc(NC(=O)c2ccc(Cl)s2)c(C(N)=O)c1C	SENP7 block 52.2, SENP6 block 59.7 | SENP8 conf inactive | SENP6 confirm inactive | SENP7 conf inactive | Casp3 SENP sel inactive | Luc interf inactive
CN(CC(=O)Nc1c(Cl)cccc1Cl)C(=O)Cc1cccs1	none
O=Cc1ccccc1OCc1ccc2c(c1)OCO2	SENP8 block-1 91, SENP7 block 92, SENP6 block 97 | SENP8 conf 96 | SENP6 confirm 97 | SENP7 conf 101 | Casp3 SENP sel 95 | Luc interf 90
CCCCc1ccc(-c2ccc(Br)cc2O)nc1	SENP7 block 68 | SENP8 conf inactive | SENP6 confirm inactive | SENP7 conf inactive | Casp3 SENP sel inactive | Luc interf inactive
C/C(=N\Nc1nncc2ccccc12)c1cccc(OC(F)F)c1	SENP8 block-1 89, SENP7 block 100, SENP6 block 97 | SENP8 conf 68 | SENP6 confirm 75 | SENP7 conf 82 | Casp3 SENP sel 75 | Luc interf inactive
O=C1CC(O)(C(F)(F)F)Oc2c1ccc1ccccc21 (centres undefined)	SENP8 block-1 77, SENP7 block 54, SENP6 block 82 | SENP8 conf 86 | SENP6 confirm 84 | SENP7 conf 96 | Casp3 SENP sel 81 | Luc interf 86
Cc1ccc(C(=O)/C=C/Nc2ccc3c(c2)OCO3)cc1	SENP7 block 60 | SENP8 conf inactive | SENP6 confirm inactive | SENP7 conf inactive | Casp3 SENP sel inactive | Luc interf inactive
O=C(O)c1cccc(NC(=S)N/N=C/c2cccc(O)c2)c1	none
Cc1ccc(OCC(=O)N2CCCC(CO)(CCOc3ccccc3)C2)cc1 (centres undefined)	none
O=c1[nH]c(/C=C/c2cccc([N+](=O)[O-])c2)c([N+](=O)[O-])c(=O)[nH]1	none
CCCCc1ccc(-c2nn[nH]n2)nc1	none (no result: SENP8 block-1, SENP7 block, SENP6 block)
COc1ccc(C)cc1NC(=O)COC(=O)Cc1c[nH]c2ccccc12	none (no result: SENP8 block-1, SENP7 block, SENP6 block)
Cc1ccc(C(=O)Nc2sc3c(c2C(=O)O)CCCC3)o1	SENP8 block-1 91, SENP7 block 75, SENP6 block 89 | SENP8 conf 95 | SENP6 confirm 94 | SENP7 conf 101 | Casp3 SENP sel 96 | Luc interf 92
COc1ccc(-c2coc3cc(O)ccc3c2=O)cc1	none
COc1ccc2[nH]c3c(=O)n(Cc4ccc(C(=O)N5CCCC5)cc4)c(=S)[nH]c3c2c1	SENP6 block 66.1 | SENP8 conf inactive | SENP6 confirm inactive | SENP7 conf inactive | Casp3 SENP sel inactive | Luc interf inactive
C[C@@]12CC[C@@H](C3=C(CCC3)C1)N2c1ccccc1	none (no result: SENP8 block-1, SENP7 block, SENP6 block)
CC(C)C[C@H]1C(=O)N2CCC[C@H]2[C@]2(O)O[C@](NC(=O)C3C=C4c5cccc6[nH]c(Br)c(c56)C[C@H]4N(C)C3)(C(C)C)C(=O)N12 (some centres undefined)	none
COc1ccc(CCNC(=O)Cc2ccsc2)cc1	none
Cc1ccc2c(c1)COc1c3ccc(C(=O)N[C@@H](CO)C(C)C)cc3nn1-2	none
COc1cc(C(=O)Nc2cc(C)ccn2)cc(OC)c1OC	none
O=[N+]([O-])c1cccc(/C=C/c2nc[nH]c2[N+](=O)[O-])c1	SENP8 block-1 57, SENP6 block 70 | SENP8 conf inactive | SENP6 confirm inactive | SENP7 conf inactive | Casp3 SENP sel inactive | Luc interf inactive
Fc1ccccc1/C=N/Nc1nc2ccccc2o1	SENP7 block 69.5 | SENP8 conf inactive | SENP6 confirm inactive | SENP7 conf inactive | Casp3 SENP sel inactive | Luc interf inactive
Cc1ccc(NC2=C(N3CCCCC3)C(=O)c3ccccc3C2=O)cc1	SENP8 block-1 52, SENP6 block 66, SENP8 block-2 82 | SENP8 conf inactive | SENP6 confirm 90 | SENP7 conf 74 | Casp3 SENP sel 95 | Luc interf inactive
CC(=O)c1c(C)[nH]c(C(=O)OCC(=O)Nc2nnc(-c3ccccc3)o2)c1C	none
Nc1c(Cl)ncnc1N/N=C/c1cccc(O)c1	SENP6 block 56 | SENP8 conf inactive | SENP6 confirm inactive | SENP7 conf 70 | Casp3 SENP sel 68 | Luc interf inactive
O=C(O)c1ccc(CNC(=O)C2CCN(S(=O)(=O)c3ccc4c(c3)OCCO4)CC2)cc1	none (no result: SENP8 block-1, SENP7 block, SENP6 block)
CCOc1ccccc1C(=O)Nc1nnc(SCC(=O)N2CCCC2)s1	none (no result: SENP8 block-1, SENP7 block, SENP6 block)
O=C(NCCc1ccc(Cl)cc1)c1cc2ccccn2n1	none
Cc1ccc(SCC(=O)Nc2ccc(N3CCOCC3)cc2)c(C)c1	none
O=C(COC(=O)c1ccc([N+](=O)[O-])s1)Nc1ccc(Cl)cn1	SENP6 block 65 | SENP8 conf inactive | SENP6 confirm inactive | SENP7 conf inactive | Casp3 SENP sel inactive | Luc interf inactive
CCN(CC(=O)N1CCCC1)S(=O)(=O)c1cc(C)ccc1OC	none
COc1ccc(C(=O)Nc2ccccc2C(=O)Nc2cc(C)ccn2)cc1	SENP8 block-1 58.3, SENP6 block 63.7 | SENP8 conf inactive | SENP6 confirm inactive | SENP7 conf inactive | Casp3 SENP sel inactive | Luc interf inactive
Cc1ccc(S(=O)(=O)N2CCCCC2)cc1C(=O)NCc1ccc(S(N)(=O)=O)cc1	none
Cc1csc(-c2coc3cc(O)cc(C)c3c2=O)n1	SENP8 block-1 91.0, SENP6 block 95.0 | SENP8 conf inactive | SENP6 confirm 92.4 | SENP7 conf 98.5 | Casp3 SENP sel 90.1 | Luc interf inactive
